Screening results (PubChem)
NOD2-RIPK2 inh – NOD2-RIPK2 protein interaction inhibition; inhibition, % at 4.98 µM; 360,000 compounds, 0.38% hits; O43353; CHO BLA complementation NOD2-RIPK2, CCF4 ratio; in the data active means inhibition above about 21%;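 further: 0% = vehicle only and 100% = reference blocker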
Target sequence (O43353 whole entry, looked up): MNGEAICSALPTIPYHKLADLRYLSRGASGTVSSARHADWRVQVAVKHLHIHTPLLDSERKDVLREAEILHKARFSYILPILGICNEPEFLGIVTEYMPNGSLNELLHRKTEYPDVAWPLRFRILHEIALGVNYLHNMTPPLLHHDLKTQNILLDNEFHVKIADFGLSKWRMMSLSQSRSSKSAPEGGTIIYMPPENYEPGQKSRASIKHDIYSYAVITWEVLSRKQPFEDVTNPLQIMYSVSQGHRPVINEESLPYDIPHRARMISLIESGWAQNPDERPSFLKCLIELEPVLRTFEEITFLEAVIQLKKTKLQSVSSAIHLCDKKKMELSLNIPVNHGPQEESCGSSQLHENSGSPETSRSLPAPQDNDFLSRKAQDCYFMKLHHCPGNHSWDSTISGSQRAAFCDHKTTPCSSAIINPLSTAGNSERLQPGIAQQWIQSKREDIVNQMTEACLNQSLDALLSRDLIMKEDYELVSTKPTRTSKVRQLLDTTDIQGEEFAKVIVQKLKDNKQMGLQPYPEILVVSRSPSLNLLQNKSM
TLR4-MyD88 BLA – blocks binding of human TLR4 to MyD88; HeLa CL3-4 TLR4/MyD88 BLA complementation, FRET ratio; inhibition, % at 8.4 µM; 200,000 compounds, 0.18% hits; AID 861; in the data active means inhibition above about 25%;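 further: 0% = vehicle and 100% = reference inhibitor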
CHOP inh – blocks CHOP induction under ER stress; CHO-K1 CHOP-promoter luciferase, tunicamycin-induced, 15-18 h; inhibition, % at 10 µM; 220,000 compounds, 3.8% hits;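 active means compounds that reduced the stress-induced luciferase reporter signal by more than about 70% of percent inhibition, limit read from the data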;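 further: 0% = tunicamycin plus vehicle and 100% = wells without tunicamycin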
XBP1 UPR activ – adaptive UPR (XBP1) activation; CHO-XBP1 luciferase reporter, IRE1-XBP1 UPR activation, luminescence; percent of tunicamycin response, DMSO as zero; activation, % at 20 µM; 330,000 compounds, 0.33% hits; AID 463104;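 active means versus positive control, 20 µM dose yields 30% or more activation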;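 further: 100% = tunicamycin at 10 µg/mL and 0% = DMSO only wells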
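Material: CHO cell line with stable XBP1 luciferase reporter; schedule: 16-18 h cell attachment at 37 °C, then 6 h compound exposure; signal: glow luminescence from Steady-Glo reagent; medium: serum-containing F12 medium, 10% FBS; benchmarks: tunicamycin 10 µg/mL and vehicle-only wells; read-out: percent activation relative to tunicamycin reference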
CHOP UPR activ – activators of apoptotic arm of unfolded protein response (CHOP); CHO-CHOP luciferase reporter, UPR activation, luminescence; percent of tunicamycin response over DMSO baseline; activation, % at 10 µM; 330,000 compounds, 0.34% hits; AID 449763;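 active means at 10 µM dose, activation of 40% or more, normalized to positive control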;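 further: 100% = tunicamycin at 10 µg/mL and 0% = DMSO alone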
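Test system: CHO CHOP reporter cells. Input: 500 CHO-CHOP cells per well. Medium: F12 with 10% FBS. Technique: luciferase luminescence. Measure: percent activation relative to tunicamycin control. Dosing: 10 µM compound, 0.5% DMSO. Timing: 16-18 h cell attachment, then 6 h compound exposure, 37 °C.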
TLR9-MyD88 block – inhibitors of human TLR9-MyD88 binding; Q9NR96+Q99836; CHO BLA complementation TLR9-MyD88, CCF4 FRET ratio; AID 504734; inhibition, % at 4.98 µM; 340,000 compounds, 0.21% hits;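 active means inhibition above the mean over all tested compounds plus 3 SD, cut at about 21% in these data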;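 further: 0% = DMSO only wells and 100% = clavulanate BLA inhibitor control wells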
TLR4 MyD88 cnf – confirmation of human TLR4-MyD88 binding inhibitors. inhibition, % at 8.4 µM. shares compounds with TLR4-MyD88 BLA. 350 compounds, 50% hits. HeLa CL3-4 BLA complementation, CCF4 FRET ratio. AID 941;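 active means mean inhibition across three repeat runs above about 25% carried over from the earlier screen, limit read from the data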;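 further: plate controls were DMSO only for no effect and clavulanic acid blocking BLA at full dose for full effect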
BLA inhibitor ct – beta-lactamase inhibition flagged in TLR4-MyD88 counter-screen; shares compounds with TLR4-MyD88 BLA; HeLa BLA reporter, CCF4 FRET ratio; inhibition, % at 8.4 µM; 350 compounds, 63% hits; AID 1237;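 active means mean inhibition over three repeats above about 26% taken from the earlier screen, limit read from the data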;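 further: HeLa cells stably expressing beta-lactamase reporter as counterscreen for TLR4-MyD88 inhibitors; 0% = DMSO and 100% = clavulanic acid full inhibition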
TLR9-MyD88 conf – TLR9-MyD88 interaction inhibition, confirmation; shares compounds with TLR9-MyD88 block; CHO TLR9/MyD88 BLA complementation, CCF4 FRET ratio; inhibition, % at 4.98 µM; 680 compounds, 51% hits;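 active means mean inhibition across three repeats above about 21% taken from the earlier screen, limit read from the data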;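 further: blue over green emission ratio reports constitutive TLR9 MyD88 association via BLA complementation; 0% = DMSO vehicle wells and 100% = clavulanate BLA inhibitor wells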
BLA counter-1 – non-selective beta-lactamase inhibitors in TLR9-MyD88 counter-screen; shares compounds with TLR9-MyD88 block; CHO-BLA cells, CCF4 FRET ratio, BLA reporter; inhibition, % at 4.98 µM; 680 compounds, 7% hits; AID 540251;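 active means mean inhibition above a 50% cutoff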;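 further: counterscreen of TLR9-MyD88 hits on CMV-driven BLA in CHO-K1 cells; 0% = DMSO alone and 100% = clavulanate blocking BLA; higher means less blue over green ratio so more BLA blockade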
TLR9 CHO cytotox – CHO cell toxicity counter-screen for TLR9-MyD88 inhibitors; shares compounds with TLR9-MyD88 block; TLR9-MyD88 CHO cells cytotoxicity, luminescence; inhibition, % at 4.98 µM; 680 compounds, 39% hits; in the data active means inhibition above about 11%
NOD2-RIPK2 conf – confirmation of human NOD2-RIPK2 interaction inhibitors; shares compounds with NOD2-RIPK2 inh; CHO cells, NOD2-RIPK2 BLA complementation, CCF4 FRET; inhibition, % at 4.98 µM; 1,200 compounds, 70% hits; AID 624370;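 active means mean inhibition across replicates above a set limit taken from the earlier primary screen, cut at about 21% in these data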;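 further: 0% = DMSO-only wells and the high end = clavulanate BLA-blocked wells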
BLA counter-2 – NOD2-RIPK2 counterscreen BLA reporter activity; shares compounds with NOD2-RIPK2 inh; 1,200 compounds, 57% hits; CHO BLA reporter, CCF4 FRET ratio; inhibition, % at 4.98 µM;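 active means mean inhibition above the low-control mean inhibition plus three low-control SD, cut at about 11% in these data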;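 further: 0% = DMSO only wells and 100% = clavulanate high control wells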
Starred values were filed as active, the others as inactive; x = no result shown. Only a selection was taken, and hits are over-represented in it overall.

SMILES | NOD2-RIPK2 inh | TLR4-MyD88 BLA | CHOP inh | XBP1 UPR activ | CHOP UPR activ | TLR9-MyD88 block | TLR4 MyD88 cnf | BLA inhibitor ct | TLR9-MyD88 conf | BLA counter-1 | TLR9 CHO cytotox | NOD2-RIPK2 conf | BLA counter-2
O=[N+]([O-])c1ccc(N/N=C/c2c[nH]c3ccccc23)cc1 | 36* | 40* | 57 | 9 | 9 | 44* | 28* | 53* | 29* | 24 | 9 | 46* | 47*
CC(C)(C)NC(=O)CN(C(=O)C(=O)Nc1ccc2c(c1)OCCO2)N1CCOCC1 | 5 | x | x | 3 | 2 | 5 | x | x | x | x | x | x | x
CN1CCCc2cc3c(C(F)(F)F)cc(=O)oc3nc21 | 35* | 39* | 43 | 2 | 2 | 47* | 36* | 66* | 38* | 45 | 7 | 69* | 73*
CCCc1cnc(Nc2nc(C(N)Cc3ccc(OC)cc3)cs2)nc1 (configuration not stated) | 5 | x | x | x | x | x | x | x | x | x | x | x | x
CC(C)[C@H](NC(=O)OC(C)(C)C)c1cc(C(=O)NC2CC2)c(N)s1 | -6 | x | x | x | x | x | x | x | x | x | x | x | x
Cc1[nH]c2ccccc2c1CCNC(=O)c1ccc2c(c1[N+](=O)[O-])C(=O)c1ccccc1C2=O | 4 | -12 | 1 | -3 | 6 | 7 | x | x | x | x | x | x | x
Cc1ccc(S(=O)(=O)N2C[C@H]3C(=O)C[C@@H]4C(=O)N(c5ccccc5)C(=O)[C@@H]4[C@@H]3C[C@H]2c2cccs2)cc1 | -5 | x | x | x | x | x | x | x | x | x | x | x | x
CC(C)OC(=O)c1sc2nc(-c3ccccc3)ccc2c1N | 24* | 49* | 83* | -1 | -1 | 38* | 48* | 77* | 42* | 45 | 8 | 64* | 73*
O=S(=O)(c1ccc(NC(=S)N/N=C/c2c3ccccc3cc3ccccc23)cc1)N1CCOCC1 | 22* | 39* | 0 | 4 | 2 | 4 | 19 | 43* | x | x | x | 49* | 53*
Cc1nn(C)c(C)c1N1C(=O)c2cccc3c(Br)ccc(c23)C1=O | 56* | 66* | -20 | -2 | -2 | 48* | 52* | 92* | 29* | 33 | 6 | 51* | 42*
O=C1c2cccc3c(O)ccc(c23)C(=O)N1Cc1ccccc1 | 42* | 32* | 8 | -5 | -1 | 26* | 11 | 34* | x | x | x | 46* | 56*
CCN(CC)CCCNC(=O)c1ccc2c(SCC(=O)O)c3c(nc2c1)CCC3 | x | 8 | 7 | 0 | -1 | x | x | x | x | x | x | x | x
CCOC(=O)N1CCC(N2C(=O)c3ccccc3C2Nc2cc(OC)c(OC)c(OC)c2)CC1 (configuration not stated) | 11 | -1 | 22 | 1 | 3 | -3 | x | x | x | x | x | x | x
COc1ccc(C(=O)c2sc3nc(-c4ccccc4)ccc3c2N)cc1 | 50* | 47* | 78* | -3 | 0 | 40* | 52* | 86* | 52* | 53* | 6 | 73* | 79*
N#C/C(=C\c1cn(Cc2ccc(F)cc2)c2ccccc12)C(=O)NCc1ccco1 | 31* | 63* | 77* | 0 | -1 | 78* | 73* | 100* | x | x | x | 82* | 85*
